In publication PMC3419596 (Cell stem cell, 2012):
“Also recorded” adds a separate entry of the source. Read-outs that look alike come from different tables or passages of the source.

Assays:
T-GFP mESCs = assay: Mesoderm inhibition assay, T-GFP mESC flow cytometry; assay type: cell-based, mouse; conditions: added at day 1 of differentiation
Myh6-GFP mESC = assay: mESC cardiogenesis assay, Myh6-GFP reporter; assay type: cell-based, mouse
[1] = tested on: TGFβ2 signaling (Lefty1 target gene); assay: Lefty1 mRNA in Cripto−/− mESC, TGFβ2-induced; assay type: cell-based, mouse; conditions: Cripto−/− mESCs
Summary of the method: (§1)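 Cripto−/− mESCs are moved to serum-free conditions. At day 2 of embryoid body formation they receive 15 ng/ml Activin A or 15 ng/ml TGFβ2 together with test compound. Lefty1 mRNA is measured by RT-qPCR (SYBR Green) on cDNA from total RNA. The TGFβ2 arm is also run as a time course, with a serum-free-medium-alone control. Data are mean ± SEM of ≥3 biological replicates; Student's t-test.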

[2] = target: type I (TGFBR1) TGFβ receptor (Homo sapiens, UniProt P36897); assay: TGFBR1 kinase activity; assay type: biochemical
Chain of type I (TGFBR1) TGFβ receptor (P36897 34-503, species assumed): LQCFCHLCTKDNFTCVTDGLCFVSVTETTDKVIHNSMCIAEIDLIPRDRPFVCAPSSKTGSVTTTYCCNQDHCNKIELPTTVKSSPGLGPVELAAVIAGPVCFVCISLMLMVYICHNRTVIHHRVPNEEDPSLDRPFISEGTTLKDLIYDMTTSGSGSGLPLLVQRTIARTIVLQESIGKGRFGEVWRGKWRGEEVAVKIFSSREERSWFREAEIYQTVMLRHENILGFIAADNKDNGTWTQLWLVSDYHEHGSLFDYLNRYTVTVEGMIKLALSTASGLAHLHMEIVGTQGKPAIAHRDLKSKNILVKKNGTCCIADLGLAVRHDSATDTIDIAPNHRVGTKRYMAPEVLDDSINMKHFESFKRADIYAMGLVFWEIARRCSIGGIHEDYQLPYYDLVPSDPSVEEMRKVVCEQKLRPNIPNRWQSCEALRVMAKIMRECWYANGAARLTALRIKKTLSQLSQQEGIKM

[3] = tested on: Cripto−/− mESC, Activin A-induced mesoderm; assay: T gene expression in Cripto−/− mESC, mesoderm induced by Activin A; assay type: cell-based, mouse
Summary of the method: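 Mesoderm assay in Cripto−/− mESCs under serum-free conditions. At day 2 of embryoid body formation, cells are given 15 ng/ml Activin A plus test compound. T (Brachyury) mRNA is quantified by RT-qPCR (SYBR Green) on cDNA from total RNA and compared with no-Activin and Activin-alone controls. Data are mean ± SEM of ≥3 biological replicates; Student's t-test.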

TGFBR2 [4] = assay: TGFBR2 internalization; assay type: cell-based; conditions: HA-TGFBR2-mCherry, presence of TGFβ2 ligand
[5] = target: type II (TGFBR2) TGFβ receptor (Homo sapiens, UniProt P37173); assay: TGFBR2 kinase activity; assay type: biochemical
Chain of type II (TGFBR2) TGFβ receptor (P37173 23-567, species assumed): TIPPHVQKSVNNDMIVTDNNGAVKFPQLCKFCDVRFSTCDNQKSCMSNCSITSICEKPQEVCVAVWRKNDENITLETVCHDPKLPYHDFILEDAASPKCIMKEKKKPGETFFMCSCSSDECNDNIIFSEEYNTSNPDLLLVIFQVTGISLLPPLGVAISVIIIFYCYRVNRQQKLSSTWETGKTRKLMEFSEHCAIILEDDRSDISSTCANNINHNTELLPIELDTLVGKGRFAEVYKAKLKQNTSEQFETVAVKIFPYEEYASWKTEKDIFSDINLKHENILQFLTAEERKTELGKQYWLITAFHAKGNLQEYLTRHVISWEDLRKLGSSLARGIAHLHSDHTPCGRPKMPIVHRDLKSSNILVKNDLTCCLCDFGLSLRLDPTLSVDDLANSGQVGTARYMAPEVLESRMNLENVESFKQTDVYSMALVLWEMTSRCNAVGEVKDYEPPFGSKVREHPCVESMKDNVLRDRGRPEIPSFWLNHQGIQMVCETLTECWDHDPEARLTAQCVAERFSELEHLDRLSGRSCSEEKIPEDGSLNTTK

BMP signaling = BMP signaling inhibition; assay type: cell-based
Wnt signaling = Wnt signaling inhibition; assay type: cell-based
[6] = tested on: Cripto−/− mESC, TGFβ2-induced mesoderm; assay: T gene expression in Cripto−/− mESC, mesoderm induced by TGFβ2; assay type: cell-based, mouse
Summary of the method: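 Cripto−/− mESC were moved to serum-free conditions as embryoid bodies. At day 2 of EB formation they received 15 ng/ml TGFβ2 together with test compound. T expression was measured by RT-qPCR. Comparisons were made against a no-TGFβ2 control and against TGFβ2 alone. Mean ± SEM of ≥3 biological replicates; Student's t-test.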

mESC = assay: RT-qPCR of germ layer and lineage markers in mESC; assay type: cell-based, mouse
TGFBR1 = TGFBR1 protein levels by Western blot, overexpressed in HEK293T; assay type: cell-based, human; conditions: 24h, 5μM
TGFBR2 [7] = target: TGFBR2 (Homo sapiens, UniProt P37173); assay: TGFBR2 protein levels by Western blot; assay type: cell-based; conditions: HEK293T, DLD1 and A549 cells, 5μM
Chain of TGFBR2 (Homo sapiens, UniProt P37173) (P37173 23-567): as the sequence (P37173 23-567, species assumed) above

TGFBR2 [8] = assay: TGFBR2 protein levels by Western blot; assay type: cell-based, human; conditions: overexpressed in HEK293T, 24h, 5μM
H9 hESC = assay: hESC; assay type: cell-based, human
[9] = tested on: other tyrosine kinase receptors; assay: Levels of other tyrosine kinase receptors; assay type: cell-based
[10] = tested on: SMAD2/3 phosphorylation induced by Activin A; assay: p-SMAD2/3 Western blot in HEK293T cells, Activin A stimulation; assay type: cell-based, human
Summary of the method: (§2)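 HEK293T cells are treated with test compound and stimulated with Activin A or TGFβ. Cells are washed in cold PBS, lifted with enzyme-free buffer and lysed in ice-cold RIPA with protease and phosphatase inhibitors. Lysates are run on 10% SDS-Tris-glycine gels, blotted to PVDF and blocked and probed in 5% skim milk/TBST; detection by ECL or infrared imaging. p-SMAD2/3 is normalized to GAPD and total SMAD2/3 and reported as % inhibition.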

calcium channel = assay: Calcium inhibition as mechanism of ITD-1 activities
Activin A signaling = assay: SBE4-Luc; assay type: cell-based, human; conditions: HEK293T, Activin A 15ng/ml
Summary of the method: (§3)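 HEK293T cells grown in high-glucose DMEM with 1% FBS are co-transfected with SBE4-firefly luciferase and CMV-Renilla luciferase. After 12 h adhesion they are stimulated with Activin A or TGFβ2 (15 ng/ml each), with inhibitor added at the same time. Luminescence is read by dual-luciferase assay. IC50 comes from a log(inhibitor) vs normalized response fit, with toxic doses excluded; Emax is given as % inhibition. Data are mean ± SEM.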

[11] = tested on: Activin A signaling (Lefty1 target gene); assay: Lefty1 mRNA in Cripto−/− mESC, Activin A-induced; assay type: cell-based, mouse; conditions: 5μM, Cripto−/− mESCs
Summary of the method: as §1

[12] = tested on: SMAD2/3 phosphorylation induced by TGFβ2; assay: p-SMAD2/3 Western blot in HEK293T cells, TGFβ2 stimulation; assay type: cell-based, human
Summary of the method: as §2

HA-TGFBR2-mCherry = assay: Flow cytometry receptor degradation assay with HA-TGFBR2-mCherry in HEK293T; assay type: cell-based, human
HEK293T cells = assay: Toxicity control for inhibitory activity; assay type: cell-based, human
Summary of the method: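 Toxicity in the reporter assays is judged from Renilla luciferase levels, Alamar Blue viability or microscopy. Doses judged toxic are removed before IC50/EC50 curve fitting.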

TGFβ2 signaling = assay: SBE4-Luc; assay type: cell-based, human; conditions: for IC50: read-out: IC50 TGFβ2 signaling inhibition (SBE4-Luc)
Summary of the method: as §3

[13] = added day 3-5 of differentiation
[14] = given at day 1 of differentiation

IWP
mesoderm induction (T-GFP+ cells) (T-GFP mESCs): diminished the number of mesoderm cells

c1ccc(-c2[nH]ncc2-c2ccnc3ccccc23)nc1 [LY-364947, reference compound]
cardiogenesis (Myh6-GFP) (Myh6-GFP mESC; [13]): drove cardiomyogenesis
mesoderm induction (T-GFP+ cells) (T-GFP mESCs): diminished the number of mesoderm cells

CCOC(=O)C1=C(C)NC2=C(C(=O)CC(C)(C)C2)C1c1ccc(-c2ccccc2)cc1 (stereo not drawn) [ITD-1]
induction of Lefty1 in response to TGFβ2 ([1]; 5μM): effectively blocked induction
additional time needed to inhibit Lefty1 expression compared to SB-431542 ([1]; TGFβ2 treatment): ~ 3 h
TGFBR1 kinase activity [2]: did not block the kinase activity
mesoderm induced by Activin A (T gene expression) [3]: not by Activin A
cardiogenesis (Myh6-GFP) (Myh6-GFP mESC; added day 1-3 of differentiation, before mesoderm induction): completely abolished cardiogenesis
cardiogenesis (Myh6-GFP) (Myh6-GFP mESC; [13]): drove cardiomyogenesis; also recorded: optimally promoted cardiogenesis and beating cell clusters
immediate internalization of TGFBR2 (TGFBR2 [4]): did not block immediate internalization of TGFBR2
TGFBR2 kinase activity [5]: did not block the kinase activity
BMP signaling inhibition (BMP signaling): not inhibited
Wnt signaling inhibition (Wnt signaling): did not inhibit Wnt signaling; also recorded: not inhibited
mesoderm induced by TGFβ (T gene expression) [6]: selectively blocked mesoderm induced by TGFβ
germ layer markers at day 5 (RT-qPCR) (mESC; [14]): induced ectoderm at the expense of mesoderm
lineage markers at day 10 (RT-qPCR) (mESC; [14]): markers for mesoderm tissues such as heart, endothelium, smooth muscle and blood were all downregulated, while neural markers were upregulated
marker expression at day 5 (RT-qPCR) (mESC; mESC treated day 3-5): only the cardiac progenitor specific markers Kdr and Mesp1 were increased
marker expression at day 10 (RT-qPCR) (mESC; mESC treated day 3-5): only cardiac-specific markers were increased
TGFBR1 protein levels (TGFBR1): did not affect TGFBR1
endogenous TGFBR2 levels (TGFBR2 [7]): decreased endogenous TGFBR2 levels
TGFBR2 protein levels (TGFBR2 [8]): strongly downregulated TGFBR2 protein levels
enhancement of TNNT2+ cardiomyocyte yield (H9 hESC; added day 1-5, analysed day 6): ~ 30%
resulting cardiomyocytes (TNNT2+) (H9 hESC; added day 1-5, analysed day 6): ~ 60%
mesoderm induction (T-GFP+ cells) (T-GFP mESCs): diminished the number of mesoderm cells
effect on other tyrosine kinase receptors [9]: did not affect other tyrosine kinase receptors
phosphorylation of SMAD2/3 in response to Activin A [10]: only minimally
role of calcium inhibition in ITD-1 activities (calcium channel): no evidence was found for a role through calcium inhibition
Activin A signal inhibition (SBE4-Luc) (Activin A signaling): weak and partial inhibitor
induction of Lefty1 in response to Activin A [11]: not to Activin A
phosphorylation of SMAD2/3 induced by TGFβ2 [12]: potently blocked phosphorylation
Emax, maximal depletion of HA-TGFBR2 (HA-TGFBR2-mCherry; cell surface receptor): ~ 80%
time needed to reduce TGFBR2 levels (HA-TGFBR2-mCherry; time course, flow cytometry): At least 6 h
time of maximum reduction of TGFBR2 levels (HA-TGFBR2-mCherry; time course, flow cytometry): ≤ 24 h
Emax, maximal depletion of TGFBR2-mCherry (HA-TGFBR2-mCherry; total receptor): ~ 50%
toxicity as cause of inhibitory activity (HEK293T cells): Toxicity was not responsible
efficacy of TGFβ2 signaling inhibition (Emax, % inhibition) (TGFβ2 signaling; HEK293T, SBE4-Luc): 92%
IC50 (TGFβ2 signaling; HEK293T, TGFβ2 15ng/ml): 850 nM

NC(=O)c1ccc(-c2nc(-c3ccc4c(c3)OCO4)c(-c3ccccn3)[nH]2)cc1 [SB-431542, reference compound]
cardiogenesis (Myh6-GFP) (Myh6-GFP mESC; [13]): drove cardiomyogenesis
immediate internalization of TGFBR2 (TGFBR2 [4]): abolished internalization
cardiogenesis in hESC (H9 hESC; mesoderm patterning stage, data not shown): completely blocked cardiogenesis
mesoderm induction (T-GFP+ cells) (T-GFP mESCs): diminished the number of mesoderm cells
IC50 (TGFβ2 signaling; Homo sapiens, HEK-293T): 70 nM

c1cc(-c2cnn3cc(-c4ccc(OCCN5CCCCC5)cc4)cnc23)ccn1 [Dorsomorphin]
mesoderm induction (T-GFP+ cells) (T-GFP mESCs): did not affect mesoderm

CCOC(=O)C1=C(C)NC2=C(C(=O)CC(C)(C)C2)C1c1ccc(-c2ccccc2)cc1 (stereo not drawn) [ITD-1(+)]
cardiogenesis (Myh6-GFP) (Myh6-GFP mESC; [13]): drove cardiomyogenesis

B1: TGFβ2: TGFβ family member ligand added to ESC cultures (protein, UniProt P61812 303-414, looked up)
Transforming growth factor …: ALDAAYCFRNVQDNCCLRPLYIDFKRDLGWKWIHEPKGYNANFCAGACPYLWSSDTQHSRVLSLYNTINPEASASPCCVSQDLEPLTILYYIGKTPKIEQLSNMIVKSCKCS
cardiogenesis (Myh6-GFP) (Myh6-GFP mESC; [13]): inhibited cardiogenesis
